Source: ChEMBL document CHEMBL5352489, “Development of potent and selective degraders of PI5P4Kγ” (Eur J Med Chem, 2023)
Activity calls are given as the source filed them.

Key:
[1] = molecular target: T1, Phosphatidylinositol 5-phosphate 4-kinase type-2 beta (Homo sapiens) (UniProt P78356); assay: Binding affinity to full length wild type human PI5P4Kbeta by KINOMEscan KdELECT assay
T1 sequence (whole entry): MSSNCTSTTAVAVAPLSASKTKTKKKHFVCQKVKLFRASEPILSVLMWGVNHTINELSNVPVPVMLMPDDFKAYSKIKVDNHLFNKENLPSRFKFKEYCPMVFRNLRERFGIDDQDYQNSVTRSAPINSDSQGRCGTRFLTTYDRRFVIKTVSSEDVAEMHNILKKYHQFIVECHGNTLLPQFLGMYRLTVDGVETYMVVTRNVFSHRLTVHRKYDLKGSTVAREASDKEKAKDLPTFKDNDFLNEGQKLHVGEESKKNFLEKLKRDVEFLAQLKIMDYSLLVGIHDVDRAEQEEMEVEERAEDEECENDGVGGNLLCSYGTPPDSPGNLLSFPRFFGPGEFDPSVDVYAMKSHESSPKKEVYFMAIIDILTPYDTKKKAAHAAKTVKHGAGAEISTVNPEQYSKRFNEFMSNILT

[2] = molecular target: T2, Phosphatidylinositol 5-phosphate 4-kinase type-2 alpha (Homo sapiens) (UniProt P48426); assay: Binding affinity to full length recombinant human PI5P4Kalpha incubated for 30 mins in presence of ATP by HTRF assay
T2 sequence (whole entry): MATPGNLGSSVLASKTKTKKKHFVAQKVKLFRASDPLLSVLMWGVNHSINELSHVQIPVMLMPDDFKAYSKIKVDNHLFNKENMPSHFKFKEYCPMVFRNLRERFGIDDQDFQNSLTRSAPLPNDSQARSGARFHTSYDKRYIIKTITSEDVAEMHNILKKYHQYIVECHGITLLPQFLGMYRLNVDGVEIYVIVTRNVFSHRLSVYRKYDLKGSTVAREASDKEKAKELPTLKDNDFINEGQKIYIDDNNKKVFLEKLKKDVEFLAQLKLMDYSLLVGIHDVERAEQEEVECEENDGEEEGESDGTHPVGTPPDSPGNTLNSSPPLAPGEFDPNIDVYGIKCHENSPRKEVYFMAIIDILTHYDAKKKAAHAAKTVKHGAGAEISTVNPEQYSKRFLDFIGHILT

[3] = molecular target: T2, Phosphatidylinositol 5-phosphate 4-kinase type-2 alpha (Homo sapiens); assay: Induction of PI5P4Kalpha degradation in human MOLT-4 cells at 1 to 10 uM incubated for 6 hrs by Immunoblot analysis; type: cell-based; conditions: dose 1-10 µM
Outline: (§1)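 MOLT-4 cells were grown in RPMI-1640 with L-glutamine, 10% FBS and 1% penicillin/streptomycin, then exposed to compound for 6 h. Cells were lysed in RIPA buffer (pH 8.0) with protease and phosphatase inhibitors, and protein was measured by BCA. Equal protein was run on 4–12% gels and blotted to PVDF. Membranes were probed with PI5P4Kα or PI5P4Kβ antibody at 4 °C overnight, then with IRDye secondary for 1 h at RT, and imaged on an Odyssey.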

[4] = molecular target: T1, Phosphatidylinositol 5-phosphate 4-kinase type-2 beta (Homo sapiens); assay: Induction of PI5P4Kbeta degradation in human MOLT-4 cells at 1 to 10 uM incubated for 6 hrs by Immunoblot analysis; type: cell-based; conditions: dose 1-10 µM; outline: as §1

Measured: Activity

Cc1ncsc1-c1ccc([C@H](C)NC(=O)[C@@H]2C[C@@H](O)CN2C(=O)[C@@H](NC(=O)CCCCC(=O)Nc2ccc(C(=O)Nc3cccc(Nc4cc(-c5c[nH]c6ccccc56)ncn4)c3)cc2)C(C)(C)C)cc1
inactive: all assays above

Cc1ncsc1-c1ccc([C@H](C)NC(=O)[C@@H]2C[C@@H](O)CN2C(=O)C(NC(=O)CCCCCCC(=O)Nc2ccc(C(=O)Nc3cccc(Nc4cc(-c5c[nH]c6ccccc56)ncn4)c3)cc2)C(C)(C)C)cc1 (single isomer, unassigned)
inactive: all assays above

Cc1ncsc1-c1ccc([C@H](C)NC(=O)[C@@H]2C[C@@H](O)CN2C(=O)[C@@H](NC(=O)CCCCCCCCC(=O)Nc2ccc(C(=O)Nc3cccc(Nc4cc(-c5c[nH]c6ccccc56)ncn4)c3)cc2)C(C)(C)C)cc1
inactive: all assays above

CC(=O)N[C@H](C(=O)N1C[C@H](O)C[C@H]1C(=O)N[C@@H](C)c1ccc(-c2scnc2C)cc1OCCCCCNC(=O)c1ccc(C(=O)Nc2cccc(Nc3cc(-c4c[nH]c5ccccc45)ncn3)c2)cc1)C(C)(C)C
inactive: all assays above

Cc1ncsc1-c1ccc([C@H](C)NC(=O)[C@@H]2C[C@@H](O)CN2C(=O)[C@@H](NC(=O)CCC(=O)Nc2ccc(C(=O)Nc3cccc(Nc4cc(-c5c[nH]c6ccccc56)ncn4)c3)cc2)C(C)(C)C)cc1
inactive: all assays above
